The structures appear in SMILES notation.

What all share (assay type): cell-based
For experiment [1], the target named is T1, Excitatory amino acid transporter 3 (Homo sapiens, UniProt P43005).
T1 sequence (P43005 whole entry): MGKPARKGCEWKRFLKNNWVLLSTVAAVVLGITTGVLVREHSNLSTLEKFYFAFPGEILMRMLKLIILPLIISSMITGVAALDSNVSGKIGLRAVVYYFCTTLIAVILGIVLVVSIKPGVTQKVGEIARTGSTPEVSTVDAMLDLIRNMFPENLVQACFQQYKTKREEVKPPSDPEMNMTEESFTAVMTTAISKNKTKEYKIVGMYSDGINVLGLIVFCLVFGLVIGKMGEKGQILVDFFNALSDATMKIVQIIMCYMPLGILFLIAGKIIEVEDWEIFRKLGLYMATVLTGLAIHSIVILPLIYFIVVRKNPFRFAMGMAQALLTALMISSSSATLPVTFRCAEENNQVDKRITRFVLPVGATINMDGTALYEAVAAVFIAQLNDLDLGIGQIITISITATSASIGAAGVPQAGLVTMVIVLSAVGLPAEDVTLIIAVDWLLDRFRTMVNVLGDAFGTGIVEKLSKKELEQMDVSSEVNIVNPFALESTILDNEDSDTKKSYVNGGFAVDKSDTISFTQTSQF
The experiment is described as follows: Inhibition of [3H]-D-aspartate uptake at human EAAT3 expressed in HEK293 cells after 6 mins by scintillation counting. The method in brief:
(§1)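 Each transporter subtype stably expressed in its own HEK293 cell line. Inhibitor potency measured as block of [³H]-D-aspartate uptake into these cells and reported as IC₅₀ values.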

Experiment [2] has as its target Excitatory amino acid transporter 2 (Homo sapiens, UniProt P43004). The experiment is described as follows: Inhibition of [3H]-D-aspartate uptake at human EAAT2 expressed in HEK293 cells after 6 mins by scintillation counting. The method in brief:
as §1

The target in experiment [3] is Excitatory amino acid transporter 1 (Homo sapiens, UniProt P43003). As to the kind of experiment: Inhibition of [3H]-D-aspartate uptake at human EAAT1 expressed in HEK293 cells after 6 mins by scintillation counting. The method in brief:
as §1

Sequence of Excitatory amino acid transporter 1 (P43003 whole entry): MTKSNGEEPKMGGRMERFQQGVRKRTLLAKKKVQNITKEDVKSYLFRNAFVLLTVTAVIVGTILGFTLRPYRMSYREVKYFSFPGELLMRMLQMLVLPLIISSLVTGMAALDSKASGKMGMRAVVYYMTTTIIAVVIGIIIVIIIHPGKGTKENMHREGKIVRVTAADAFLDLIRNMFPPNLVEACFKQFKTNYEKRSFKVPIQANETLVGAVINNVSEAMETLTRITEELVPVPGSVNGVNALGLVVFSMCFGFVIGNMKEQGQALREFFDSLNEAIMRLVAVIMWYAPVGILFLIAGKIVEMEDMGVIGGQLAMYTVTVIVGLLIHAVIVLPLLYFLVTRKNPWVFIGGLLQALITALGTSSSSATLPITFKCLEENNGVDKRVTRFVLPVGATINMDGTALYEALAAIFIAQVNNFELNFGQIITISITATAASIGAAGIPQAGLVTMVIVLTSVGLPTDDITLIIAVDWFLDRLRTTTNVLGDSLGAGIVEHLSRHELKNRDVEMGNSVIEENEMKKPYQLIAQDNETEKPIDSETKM
Sequence of Excitatory amino acid transporter 2 (P43004 whole entry): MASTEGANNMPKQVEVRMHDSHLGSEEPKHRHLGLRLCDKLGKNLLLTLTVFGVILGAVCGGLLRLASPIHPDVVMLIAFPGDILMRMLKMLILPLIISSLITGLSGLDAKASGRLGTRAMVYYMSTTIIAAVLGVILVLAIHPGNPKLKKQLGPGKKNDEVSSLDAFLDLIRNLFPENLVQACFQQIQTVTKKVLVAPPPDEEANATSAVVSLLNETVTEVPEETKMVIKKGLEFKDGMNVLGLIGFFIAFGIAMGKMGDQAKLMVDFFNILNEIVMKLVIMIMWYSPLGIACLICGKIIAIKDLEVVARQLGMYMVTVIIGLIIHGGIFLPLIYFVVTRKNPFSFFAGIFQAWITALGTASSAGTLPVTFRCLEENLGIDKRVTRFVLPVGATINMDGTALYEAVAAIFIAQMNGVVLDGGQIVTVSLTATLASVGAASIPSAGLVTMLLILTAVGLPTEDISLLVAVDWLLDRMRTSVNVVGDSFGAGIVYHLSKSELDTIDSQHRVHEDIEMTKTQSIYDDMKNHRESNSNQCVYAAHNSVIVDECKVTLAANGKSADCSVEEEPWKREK

In the case of `COc1ccc2c(C3C(C#N)=C(N)OC4=C3C(=O)CC(c3ccccc3)C4)cc(=O)oc2c1` (stereo not drawn), the IC50 in experiment [1] is more than 300 µM; in experiment [2], more than 300 µM; in experiment [3] (read-out: IC50), more than 300 µM; in experiment [3] (read-out: pIC50 (converted)) it was more than 316 µM.

For `CCN(CC)c1ccc2c(C)c(-c3ccc(C4C(C#N)=C(N)OC5=C4C(=O)CC(c4ccccc4)C5)cc3)c(=O)oc2c1` (stereo not drawn), the IC50 is more than 300 µM in experiment [1], more than 300 µM in experiment [2], more than 300 µM in experiment [3] (read-out: IC50) and more than 316 µM in experiment [3] (read-out: pIC50 (converted)).

As to `CCN(CC)c1ccc2c(C3C(C#N)=C(N)OC4=C3C(=O)CC(c3cccc5ccccc35)C4)cc(=O)oc2c1` (stereo not drawn), the IC50 in experiment [1] is more than 300 µM; in experiment [2] it was more than 300 µM; in experiment [3] (read-out: IC50), more than 300 µM; in experiment [3] (read-out: pIC50 (converted)), more than 316 µM.

With `COc1ccc2c(C3CC(=O)C4=C(C3)OC(N)=C(C#N)C4C)cc(=O)oc2c1` (stereo not drawn), the IC50 in experiment [1] was more than 300 µM; in experiment [2], more than 300 µM; in experiment [3] (read-out: IC50) it was 17 µM; in experiment [3] (read-out: pIC50 (converted)), 16.2 µM.

`CCN(CC)c1ccc2c(C3CC(=O)C4=C(C3)OC(N)=C(C#N)C4C)cc(=O)oc2c1` (stereo not drawn): the IC50 is more than 300 µM in experiment [1], more than 300 µM in experiment [2] and 14 µM in experiment [3] (read-out: IC50).

In the case of `COc1ccc2c(C)c(-c3ccc(C4C(C#N)=C(N)OC5=C4C(=O)CC(c4ccccc4)C5)cc3)c(=O)oc2c1` (stereo not drawn), the IC50 in experiment [1] is more than 300 µM; in experiment [2], more than 300 µM; in experiment [3] (read-out: IC50) it was more than 300 µM; in experiment [3] (read-out: pIC50 (converted)), more than 316 µM.

For the origin of these results see ChEMBL document CHEMBL2203156, “Design, synthesis and pharmacological characterization of coumarin-based fluorescent analogs of excitatory amino acid transporter subtype 1 selective inhibitors, UCPH-101 and UCPH-102” (Bioorg Med Chem, 2012).
